Source: ChEMBL document CHEMBL1122593, “Phosphorus-nitrogen compounds. 24. Phosphoramide mustard carrier derivatives” (1984)
Values joined by “and” are separate entries in the source; they are usually repeats but may differ in a detail not shown here. Identical values can stand only once.

Legend:
L1210 [1] = assay: Antitumor activity against L1210 lymphoid leukemia and treated mean survival time per control mean survival time was determined at 500 mg/kg; assay type: functional, Mus musculus
Outline: (§1)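 Mice bearing L1210 lymphoid leukaemia, tested by NCI contractors. Compound given as a single injection 1 day after tumour cell inoculation. T/C% = (treated/control) × 100.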

L1210 [2] = assay: Antitumor activity against L1210 lymphoid leukemia and treated mean survival time per control mean survival time was determined at 300 mg/kg; assay type: functional, Mus musculus; outline: as §1
Mus musculus = assay: Antitumor activity against CD8F1 mammary tumor and treated mean survival time per control mean survival time was determined at 300 mg/kg; assay type: functional
Outline: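 Mice bearing CD8F1 mammary tumour, tested by NCI contractors. Compound given as a single injection starting 20 days after tumour cell inoculation. T/C% = (treated/control) × 100.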

P388 = assay: Antitumor activity against P388 Lymphocytic leukemia and treated mean survival time per control mean survival time was determined at 200 mg/kg; assay type: functional, Mus musculus
Outline: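 Mice bearing P388 lymphocytic leukaemia, tested by NCI contractors. Compound given as five consecutive injections beginning 1 day after tumour cell inoculation. T/C% = (treated/control) × 100.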

[3] = Antitumor activity against Lewis lung carcinomia and treated mean survival time per control mean survival time was determined at 400 mg/kg; assay type: functional, Mus musculus
Outline: (§2)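 Mice bearing Lewis lung carcinoma, tested by NCI contractors. Compound given as nine consecutive injections beginning 1 day after tumour cell inoculation. T/C% = (treated/control) × 100.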

[4] = Antitumor activity against Lewis lung carcinomia and treated mean survival time per control mean survival time was determined at 50 mg/kg; assay type: functional, Mus musculus; outline: as §2

Structure (SMILES): CC/C(=C(/CC)c1ccc(OP(=O)(Cl)N(CCCl)CCCl)cc1)c1ccc(OP(=O)(Cl)N(CCCl)CCCl)cc1 (centres undefined)
- T/C (L1210 [1]): 100%

Structure (SMILES): CC/C(=C(/CC)c1ccc(OP(N)(=O)N(CCCl)CCCl)cc1)c1ccc(OP(N)(=O)N(CCCl)CCCl)cc1 (centres undefined)
- T/C (L1210 [2]): 113%
- T/C (Mus musculus): 39%
- T/C (P388; 200 mg/kg): 100% and 104%

Structure (SMILES): NP(=O)(Oc1cccc2c(OP(N)(=O)N(CCCl)CCCl)cccc12)N(CCCl)CCCl (centres undefined)
- T/C (L1210 [1]): 95%

Structure (SMILES): NP(=O)(Oc1c2occc2cc2ccc(=O)oc12)N(CCCl)CCCl (centres undefined)
- T/C (P388): 114%

Structure (SMILES): CC(C)N1C[C@@H](COc2cccc3ccccc23)O[P@@]1(=O)N(CCCl)CCCl (racemic)
- T/C (L1210 [1]; 500 mg/kg): 130% and 110% and 90%

Structure (SMILES): CC(C)N1C[C@H](COc2cccc3ccccc23)O[P@@]1(=O)N(CCCl)CCCl (racemic)
- T/C [3]: 90%
- T/C [4]: 95%
